This assay concerns T98G, U87MG and E98. Put plainly: Viability after Gefitinib. In kind it is cell-based, human. The conditions noted are these: 72 hours, 10 µM. The gist of the method: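 Cells were seeded at 3–5 × 10³/well in 96-well plates and allowed to attach. After 24 h the test compound was added, and viability was read at 72 h by CellTiter-Glo luminescence, normalized as % of control. U87MG and E98 were grown in DMEM and T98G in Eagle MEM, each with 10% heat-inactivated FBS, at 37°C and 5% CO2.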

The values below come from PMC7425423 (Brain Communications, 2020).

With `COc1cc2ncnc(Nc3ccc(F)c(Cl)c3)c2cc1OCCCN1CCOCC1` [Gefitinib], the “sensitivity of cell lines (viability)” value is on record as “resistance”.
